Measured values from ChEMBL document CHEMBL1938355, “Antimycobacterial activities of 5-alkyl (or halo)-3'-substituted pyrimidine nucleoside analogs” (Bioorg Med Chem Lett, 2012).
Values after ≈ are worked out from the molar mass of the structure shown. Active and inactive are the calls of the source. The calls are words filed in the database; no cut-off is given here.

Assays:
[1] = test system: Mycobacterium tuberculosis; experiment: Antimycobacterial activity against Mycobacterium bovis BCG assessed as growth inhibition at 0.5 to 100 ug/ml by microplate alamar blue assay; assay type: functional, organism-based; settings: variant bovis BCG
How it was run: (§1)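 Strains obtained from ATCC. Tested by microplate alamar blue assay. Compounds made up as 10 mg/mL DMSO stocks, then serially diluted in 7H9GC medium. Final test concentrations were 100, 50, 25, 10, 5, 1 and 0.5, each in triplicate. Experiments were run twice, and mean percent growth inhibition is reported.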

[2] = test system: Mycobacterium tuberculosis; experiment: Antimycobacterial activity against Mycobacterium bovis BCG assessed as growth inhibition at 100 ug/ml by microplate alamar blue assay; assay type: functional; settings: variant bovis BCG, read-out: GI; how it was run: as §1
[3] = test system: Mycobacterium tuberculosis; experiment: Antimycobacterial activity against Mycobacterium bovis BCG by microplate alamar blue assay; assay type: functional; settings: variant bovis BCG
[4] = test system: Mycobacterium tuberculosis; experiment: Antimycobacterial activity against Mycobacterium bovis BCG assessed as growth inhibition at 50 ug/ml by microplate alamar blue assay; assay type: functional; settings: variant bovis BCG, read-out: GI; how it was run: as §1
[5] = test system: Mycobacterium tuberculosis; experiment: Antimycobacterial activity against Mycobacterium bovis BCG assessed as growth inhibition at 10 ug/ml by microplate alamar blue assay; assay type: functional; settings: variant bovis BCG, read-out: GI; how it was run: as §1
[6] = test system: Mycobacterium tuberculosis; experiment: Antimycobacterial activity against Mycobacterium bovis BCG assessed as growth inhibition at 1 ug/ml by microplate alamar blue assay; assay type: functional; settings: variant bovis BCG, read-out: GI; how it was run: as §1
[7] = test system: Mycobacterium tuberculosis; experiment: Antimycobacterial activity against Mycobacterium bovis BCG assessed as growth inhibition at 0.5 ug/ml by microplate alamar blue assay; assay type: functional; settings: variant bovis BCG, read-out: GI; how it was run: as §1

SMILES | growth inhibition (GI) [1] | inhibition of growth at 100 µg/mL [2] [%] | further results
CCc1cn([C@H]2C[C@@H](O)[C@@H](CO)O2)c(=O)[nH]c1=O | inactive |  | 
O=c1[nH]c(=O)n([C@H]2C[C@H](F)[C@@H](CO)O2)cc1C(F)(F)F | inactive |  | 
[N-]=[N+]=N[C@H]1C[C@H](n2cc(Cl)c(=O)[nH]c2=O)O[C@@H]1CO |  | 50 | 
CCc1cn([C@H]2CC[C@@H](CO)O2)c(=O)[nH]c1=O | inactive |  | 
N[C@@H]1CONC1=O [CYCLOSERINE] |  | 100 | MIC50 [3]: 1 µg/mL (≈ 9.79 µM); inhibition of growth at 50 µg/mL [4]: 100%; inhibition of growth at 10 µg/mL [5]: 100%; inhibition of growth at 1 µg/mL [6]: 50%
CCc1cn([C@H]2C[C@H](N=[N+]=[N-])[C@@H](CO)O2)c(=O)[nH]c1=O |  | 95 | MIC50 [3]: 1 µg/mL (≈ 3.56 µM); inhibition of growth at 50 µg/mL [4]: 95%; inhibition of growth at 10 µg/mL [5]: 85%; inhibition of growth at 1 µg/mL [6]: 50%
CCc1cn([C@H]2C[C@H](F)[C@@H](CO)O2)c(=O)[nH]c1=O |  | 40 | 
CO[C@H]1/C=C/O[C@@]2(C)Oc3c(C)c(O)c4c(O)c(c(/C=N/N5CCN(C)CC5)c(O)c4c3C2=O)NC(=O)/C(C)=C\C=C\[C@H](C)[C@H](O)[C@@H](C)[C@@H](O)[C@@H](C)[C@H](OC(C)=O)[C@@H]1C [RIFAMPIN] |  |  | inhibition of growth at 0.5 µg/mL [7]: 100%
Cc1cn([C@H]2C[C@H](N)[C@@H](CO)O2)c(=O)[nH]c1=O [3-AMINO- 3-DEOXYTHYMIDINE] |  | 50 | 
CCc1cn([C@H]2C[C@H](I)[C@@H](CO)O2)c(=O)[nH]c1=O | inactive |  | 
[N-]=[N+]=N[C@H]1C[C@H](n2cc(F)c(=O)[nH]c2=O)O[C@@H]1CO | inactive |  | 
[N-]=[N+]=N[C@H]1C[C@H](n2cc(Br)c(=O)[nH]c2=O)O[C@@H]1CO |  | 50 | 
